# According to publication PMC4740292 (EBioMedicine, 2015):
# Where two headings read alike, the source gives them in different places.
# How the values were obtained:
# HCVcc-Luc = test: Time-of-addition assay, HCVcc-Luc on Huh7.5.1 cells; format: cell-based, Hepatitis C virus; conditions: 2 μM for 3 h, added at indicated time points
# Method in brief: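 Huh7.5.1 cells inoculated with HCVcc-Luc at 37 °C for 3 h. At set time points, test compound at 2 μM (or DMSO) added for 3 h, then removed. Cells kept a further 48 h at 37 °C before luciferase readout. Mean of n = 3 with s.d.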
# HCVpp = HCVpp infection of primary human hepatocytes; format: cell-based, Hepatitis C virus; conditions: pretreatment of PHHs at non-cytotoxic concentrations
# [1] = Human liver microsomal stability assay; format: in vitro ADME; conditions: both, human liver microsomes, pH 7.4
# [2] = test system: HCV replicon cell line 2-3(+); test: HCV replicon cell line 2-3; format: cell-based, Hepatitis C virus (Genotype 1b); conditions: 20 nM, 24, 48 or 72 hours, replicon cells
# CHIKVpp = CHIKVpp infection of Huh7.5.1 cells, luciferase assay; format: cell-based, Chikungunya virus; conditions: Huh7.5.1, Roc-A 10 nM, Fig. S3F
# PHB-CRaf interaction = PHB-CRaf interaction (Homo sapiens, UniProt P35232+Q99623); test: Co-IP of Flag-CRaf and V5-tagged PHB1 & 2 in 293T cells; format: cell-based; conditions: 20 nM
# Chain of PHB-CRaf interaction (P35232 whole entry): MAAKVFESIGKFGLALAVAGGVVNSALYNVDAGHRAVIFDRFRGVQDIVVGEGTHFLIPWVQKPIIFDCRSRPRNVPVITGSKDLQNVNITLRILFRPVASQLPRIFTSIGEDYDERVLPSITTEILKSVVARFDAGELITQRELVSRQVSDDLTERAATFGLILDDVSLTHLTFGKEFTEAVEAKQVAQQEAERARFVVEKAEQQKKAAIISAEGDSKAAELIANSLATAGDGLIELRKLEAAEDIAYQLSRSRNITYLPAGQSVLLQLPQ
# Chain of PHB-CRaf interaction (Q99623 whole entry): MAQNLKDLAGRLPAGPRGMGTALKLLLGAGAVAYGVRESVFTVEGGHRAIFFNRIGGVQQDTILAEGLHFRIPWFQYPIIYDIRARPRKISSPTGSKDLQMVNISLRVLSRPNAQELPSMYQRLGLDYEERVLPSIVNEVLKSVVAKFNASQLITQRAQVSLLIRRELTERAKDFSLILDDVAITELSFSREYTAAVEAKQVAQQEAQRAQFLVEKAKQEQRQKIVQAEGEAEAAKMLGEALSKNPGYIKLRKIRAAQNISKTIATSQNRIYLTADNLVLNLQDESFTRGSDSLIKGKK
# Method in brief: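 Flag-CRaf and V5-tagged PHB1 and PHB2 co-expressed in 293T cells by co-transfection. Cells left untreated or exposed to test compound at 20 nM, then immunoprecipitated with anti-Flag antibody. Co-precipitated PHB1/PHB2 and CRaf detected by immunoblotting.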
# cell surface PHB1 and 2 = cell surface PHB1 and 2 (Homo sapiens, UniProt P35232+Q99623); test: Cell surface biotinylation assay, Huh7.5.1 cells; format: cell-based; conditions: 20 nM
# PHB1, PHB2, CRaf, Ras = PHB1, PHB2, CRaf, Ras (Homo sapiens, UniProt P35232+Q99623); test: Western blotting of cellular PHB1, PHB2, CRaf and Ras in Huh7.5.1 cells; format: cell-based; conditions: 20 nM, 1, 2 and 3 days
# Chain of PHB1, PHB2, CRaf, Ras (P35232 2-272 limits assumed): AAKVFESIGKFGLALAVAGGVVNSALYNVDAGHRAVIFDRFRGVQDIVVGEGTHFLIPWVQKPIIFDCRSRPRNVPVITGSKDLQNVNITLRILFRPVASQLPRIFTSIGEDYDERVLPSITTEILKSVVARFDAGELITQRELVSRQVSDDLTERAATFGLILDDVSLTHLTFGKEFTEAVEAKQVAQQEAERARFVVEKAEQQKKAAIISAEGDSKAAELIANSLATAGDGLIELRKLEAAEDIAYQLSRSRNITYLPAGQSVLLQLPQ
# Chain of PHB1, PHB2, CRaf, Ras (Q99623 2-299 limits assumed): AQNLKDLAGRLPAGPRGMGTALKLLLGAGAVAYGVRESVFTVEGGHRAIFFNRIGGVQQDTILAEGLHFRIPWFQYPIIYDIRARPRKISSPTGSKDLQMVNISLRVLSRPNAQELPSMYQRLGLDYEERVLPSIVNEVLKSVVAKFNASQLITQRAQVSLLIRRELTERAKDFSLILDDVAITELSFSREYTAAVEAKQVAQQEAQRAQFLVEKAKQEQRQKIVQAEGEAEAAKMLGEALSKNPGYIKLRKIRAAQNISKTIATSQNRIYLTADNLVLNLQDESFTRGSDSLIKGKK
# [3] = test system: JFH-1 genotype 2a infectious virus (HCVcc); conditions: for HCVcc infection / HCV entry inhibition (in words) / TI (CC50/EC50) / EC50: Huh7.5.1
# Huh7.5.1 cells = test: Cytotoxicity; format: cell-based, human
# [4] = compounds incubated with cells for a total of 3 h
# [5] = compounds incubated with cells for a total of 48 h
Compound,HCVcc infection / HCV entry inhibition (in words) [3],CC50 (Huh7.5.1 cells; [4]),TI (CC50/EC50) ([3]; 3 h incubation),"EC50 [3, 4]",further results
"CONC(=O)[C@H]1[C@@H](O)[C@@]2(O)c3c(OC)cc(OC)cc3O[C@@]2(c2ccc(OC)cc2)[C@@H]1c1ccccc1 [Compound E2, (-)-NH hydroxamate]",,,,,anti-HCV activity by time of addition (HCVcc-Luc): appeared to inhibit HCV no matter when added
"COc1ccc([C@@]23Oc4cc(OC)cc(OC)c4[C@]2(O)[C@H](O)[C@H](C(=O)N(C)C)[C@H]3c2ccccc2)cc1 [Roc-A, rocaglamide A]",significantly reduced,,,,"HCVpp entry (in words) (HCVpp): suppressed HCVpp entry; half-life at 1 µM [1]: 37 min; HCV RNA replication or protein translation [2]: did not inhibit HCV RNA replication or protein translation; CHIKVpp infection (CHIKVpp): significantly reduced; PHB-CRaf interaction (PHB-CRaf interaction): disrupted the PHB-CRaf interaction; cell surface expression of PHB1 and 2 (cell surface PHB1 and 2): decreased the cell surface expression of PHB1 and 2; PHB1, 2, Ras and CRaf total protein level (PHB1, PHB2, CRaf, Ras): decreased PHB1, 2, Ras, and CRaf at the total protein level"
(+)-aglaroxin C,,100000 nM,5a,20000 nM,
(+)-rocaglamide [(+) Roc-A],,300000 nM,,> 200000 nM,
(-)-aglaroxin C [(−)-Aglaroxin C],active enantiomer for HCV viral entry inhibition,12000 nM,60a,200 nM,
(-)-rocaglamide [(−) Roc-A],stronger inhibition on HCV entry than the (+) enantiomer,50000 nM,50,1000 nM,"CC50 (Huh7.5.1 cells; [5]): 300 nM; TI (CC50/EC50) ([3]; 48 h incubation): 75; EC50 [3, 5]: 4 nM"
(±)-aglaroxin C [(±) Aglaroxin C (C10)],,10000 nM,100,100 nM,"CC50 (Huh7.5.1 cells; [5]): 20 nM; anti-HCV activity by time of addition (HCVcc-Luc): maximal anti-HCV activity when added together with the virus but lost its activity when added 3 h after the infection was initiated; TI (CC50/EC50) ([3]; 48 h incubation): 500; half-maximum effective concentrations (EC50), in words ([3]; JFH-1 genotype 2a infectious virus in cell culture): picomolar; EC50 [3, 5]: 0.04 nM"
